OX1R antag-1 – antagonists of human orexin 1 receptor; O43613; CHO/OX1R cells, Fluo-8 calcium fluorescence, orexin A; inhibition, % at 5 µM; 330,000 compounds, 0.43% hits;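 active = inhibition above its plate's threshold, mean inhibition of all tested compounds on the plate plus 3 SD, cut at about 37% in these data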;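 note: 0% = orexin A challenge wells and 100% = SB-334867-A antagonist wells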
TAAR1 antagonist – antagonists of human TAAR1 | inhibition, % at 3 µM | CHO RD-HGA16 TAAR1, Fluo-8 calcium fluorescence, antagonist | Q96RJ0 | AID 624466 | 360,000 compounds, 1.5% hits;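 active = inhibition above a per-plate cutoff, the mean inhibition of test compounds on that plate plus 3 SD, cut at about 49% in these data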;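 note: 0% = DMSO plus EC80 beta-PEA response and 100% = DMSO alone without agonist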
Target sequence (Q96RJ0 whole entry, looked up): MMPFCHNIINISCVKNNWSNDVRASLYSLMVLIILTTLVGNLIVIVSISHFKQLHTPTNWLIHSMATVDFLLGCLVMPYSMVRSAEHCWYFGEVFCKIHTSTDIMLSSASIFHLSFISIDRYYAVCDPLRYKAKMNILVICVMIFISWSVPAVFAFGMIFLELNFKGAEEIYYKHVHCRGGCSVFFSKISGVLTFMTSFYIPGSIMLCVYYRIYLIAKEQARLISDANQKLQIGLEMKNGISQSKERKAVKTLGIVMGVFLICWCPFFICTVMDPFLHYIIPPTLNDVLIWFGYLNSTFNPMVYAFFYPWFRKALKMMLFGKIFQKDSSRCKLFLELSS
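Test system: RD-HGA16 CHO cells with stable hTAAR1 and Gα16 / Probe or stimulus: EC80 β-phenethylamine stimulus / Times: seeding 17-24 h prior, 75-min 37 °C, 30-min RT dye loading / Detection: Fluo-8 calcium-sensitive fluorescence / Read-out basis: % inhibition scaled between DMSO and EC80 PEA controls / Repeats: singlicate, one well per test compound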
CHO parental Ca – counter-screen for OX1R antagonists: effect in parental CHO cells; inhibition, % at 5.6 µM; parental CHO-K1, ATP-induced calcium, Fluo-8 fluorescence; 330,000 compounds, 0.63% hits; AID 463079;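 active = inhibition above that plate's mean sample inhibition plus 3 SD, cut at about 26% in these data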;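 note: 0% = ATP-challenged DMSO wells and 100% = DMSO wells without ATP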
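test system = CHO parental line | reagent = ATP stimulus | measured by = intracellular calcium via Fluo-8 no-wash fluorescent dye | control set = ATP and no-ATP DMSO wells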
TAAR1 ag – agonists of human TAAR1. Q96RJ0. activation, % at 3 µM. 360,000 compounds, 0.99% hits. AID 624467. CHO RD-HGA16 TAAR1, Fluo-8 calcium fluorescence; vehicle wells 0%, saturating PEA agonist 100%;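 active = activation above the mean activation of all test compounds in the run plus 3 SD, cut at about 38% in these data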
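Assay system: CHO-derived RD-HGA16 cells with stable Gα16 and human TAAR1; timing: 17-24 h seeding, 75 min 37 °C dye, 30 min RT; read-out: % activation from peak over basal fluorescence ratio, DMSO-to-PEA scaled; measured by: kinetic Fluo-8 calcium fluorescence; benchmarks: low control DMSO, high control PEA (EC100); doses: 3 µM single concentration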
OX1R antag-2 – OX1R (human) antagonism; O43613; OX1R-expressing cells, FRET antagonist read-out; inhibition, % at 6.6 µM; 330,000 compounds, 1.8% hits; in the data active = inhibition mostly above about 38%, no sharp cut-off; inactive = mostly below about 40%;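 note: 0% = agonist challenge alone and 100% = reference antagonist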
NTR1 agonist – agonists of human neurotensin receptor NTR1 | NTR1-U2OS beta-arrestin-GFP spot imaging, agonist mode | P30989 | AID 493036 | 330,000 compounds, 0.17% hits | activation, % at 20 µM;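 active = activation at or above 40% of the spot to cytoplasm intensity ratio, with at least 20 cells analyzed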;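 note: 0% = DMSO without peptide and 100% = 100 nM NTR1 peptide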
Active calls of the source: *; . = no result shown. Compounds with a hit are over-represented: about 4% of the library has one in this group of screens.

SMILES	OX1R antag-1	TAAR1 antagonist	CHO parental Ca	TAAR1 ag	OX1R antag-2	NTR1 agonist
Cc1ccc2nc(CN(C)C(=O)[C@H]3O[C@@H](n4cnc(C(N)=O)n4)[C@H](O)[C@@H]3O)[nH]c2c1	.	-5	.	0	.	.
CN1CCN(NC(=O)c2cc([N+](=O)[O-])cc([N+](=O)[O-])c2)CC1	-4	-12	-9	8	71*	0
Cc1ccc(S(=O)(=O)NCc2ccncc2)cc1C	41*	26	33*	5	64	2
Cc1ccc(C)c(SCC(=O)Nc2cccc(S(=O)(=O)NC3=NCCCCC3)c2)c1	-12	-5	-15	1	40	-1
Cc1cccc(N/C=C/c2onc(C)c2[N+](=O)[O-])c1	-10	-4	-4	6	28	4
C#CCOCCOCCOCCNc1nc(N2CCOCC2)nc(N2CCN(C(=O)CCCCCCCCCCNC(=O)[C@@H]([C@H](C)CC)n3cc(CCCCCN)nn3)CC2)n1	-32	-2	-21	10	38	8
O=C(NCCC(=O)N1CCN(c2ccccn2)CC1)c1ccc([N+](=O)[O-])cc1	-5	-21	-10	7	35*	-2
COC(=O)Cn1c(=NC(=O)c2cc(-c3cccs3)nc3ccccc23)sc2cc(S(N)(=O)=O)ccc21	20	30	36*	4	12	5
CC(C)(C)NC(=O)CN(Cc1cccs1)C(=O)C1COc2ccccc2O1 (stereo not given)	-35	12	-10	4	12	0
COC(=O)C1=C(C)N(C)C(=NCC2CC2)NC1c1cccc(F)c1 (stereo not given)	.	-5	.	1	.	.
COCC1CCCCN1C(=O)c1cc(COc2ccc3ncccc3c2)on1 (stereo not given)	55*	15	47*	6	33	0
Cc1cc(Cl)ccc1OCC(O)CNCCc1ccc(S(N)(=O)=O)cc1 (stereo not given)	-14	8	-5	3	1	1
CN(C(=O)COC(=O)c1cc2ccccc2oc1=O)C1CCCCC1	-20	12	-10	1	28*	1
CCCCCCN1C=CC(=C/C=C(\C#N)C(=O)OCC)C=C1	99*	60*	74*	114*	18	-3
O=C(Cc1cccs1)N[C@@H]1c2ccccc2CC[C@H]1OCc1ccccc1	11	-5	-1	-2	6	0
Cc1c(C(=O)OCC(=O)N(C)Cc2ccccc2)oc2ccccc12	26	-21	-12	9	60*	5
COC(=O)N/N=C/c1c(C)c(C(=O)c2ccc(F)cc2)n2ccccc12	-29	48	-22	12	21	-1
COc1ccccc1-c1oc2ccccc2c1C#CC1(N)CCCCC1	6	8	4	38*	4	13
COc1ccccc1C(=O)Oc1ccc(C(C)(C)C)cc1	-10	39	41*	12	3	5
CNC(=O)c1ccc(NC(=O)Nc2ccccc2)cc1	-10	10	-4	40*	14	1
COc1cccc(-c2cc(C(=O)Nc3ccc(N(C)C(C)=O)cc3)c3cc(Br)ccc3n2)c1	-16	60*	-12	8	13	3
O=C(Oc1ccc2c(c1)OCO2)c1ccc(Br)c(S(=O)(=O)N2CCOCC2)c1	-2	51*	-16	21	7	6
O=[N+]([O-])c1ccccc1Nc1c2ccccc2nc2ccccc12	-7	20	2	1	31	3
CC(=O)[C@@]1(O)Cc2c(O)c3c(c(O)c2[C@H](O[C@H]2C[C@H](N)[C@H](O)[C@H](C)O2)C1)C(=O)c1ccccc1C3=O	.	44	.	66*	.	.
CCC(C)Oc1cc(-c2ccnc(Nc3cccc(Cl)c3)n2)ccn1 (stereo not given)	-35	13	-38	11	28	15
SMILES	OX1R antag-1	TAAR1 antagonist	CHO parental Ca	TAAR1 ag	OX1R antag-2	NTR1 agonist
Cc1ccccc1NC(=O)Cc1nc(COC(=O)COc2ccccc2C(C)C)cs1	28	55*	-26	2	-4	2
N#C/C(=C(/O)CSc1ccccn1)c1nc2ccccc2s1	71*	4	66*	8	29	0
O=C(C(=O)N1CCC(CNS(=O)(=O)c2ccc(OC(F)(F)F)cc2)CC1)c1cc2ccccc2o1	.	6	.	-1	.	.
COc1ccccc1CNC(=O)CN(c1ccc(C)cc1)S(=O)(=O)c1c(C)noc1C	5	31	-27	3	71*	1
CC1CCCN(S(=O)(=O)c2ccc(NC(=O)CN3CCN(C)CC3)cc2)C1 (stereo not given)	-12	-9	-4	10	-2	1
Nc1cnccc1C(=O)O	-13	-18	4	13	32	-1
Cc1ccc(CCNC(=O)CN(c2cc(C)cc(C)c2)S(=O)(=O)c2c(C)noc2C)cc1	-23	-28	-7	-2	1	6
Oc1ccccc1-c1nc2c3ccccc3c3ccccc3c2[nH]1	-14	5	0	0	21	.
COc1ccc(Cl)cc1NC(=O)CN(C)C(=O)c1cccc2cccnc12	-19	-12	-3	16	5	-1
Cc1cc(OCC(=O)Nc2ccncc2)ccc1Br	48*	14	41*	12	49	0
COC(=O)[C@]12CCCCC=C1N(Cc1ccc3c(c1)OCO3)C(=O)[C@H](CC(=O)N1CCC(c3ccccc3)CC1)C2	.	56*	.	1	.	.
COC(=O)c1c(C)[nH]c(C)c1C(=O)c1ccccc1Cc1ccccc1	-10	0	-12	13	47*	3
N#C/C(=C\c1ccc(Sc2ccccc2)o1)c1nc2ccccc2[nH]1	-11	45	0	11	53	16
COc1ccc(C(C)(C)C)cc1NC(=O)OC[C@@H]1CSCCS(=O)(=O)N1	.	-11	.	5	.	.
CCN(Cc1ccccc1)C(=O)c1cc2c(=O)oc3ccc(C)cc3c2s1	-55	83*	-11	2	19	4
N#Cc1nc(COc2ccccc2)oc1N1CCCCCC1	-23	-4	54*	-2	25	-4
CCOc1cccc(-c2c(C(=O)N/N=C/c3cccnc3)nnn2-c2nonc2N)c1	-9	-4	-8	14	10	2
CCCC(=O)N1CCN(c2ccc(NC(=O)c3cc4ccccc4o3)cc2Cl)CC1	60*	84*	61*	18	91*	45*
COCC(=O)N1C[C@H]2CON(C)[C@H]2C[C@H]1c1cccc(-c2cc(Cl)cc(Cl)c2)c1	.	-9	.	6	.	.
Cc1c(C(=O)NNC(=O)c2ccccc2O)oc2ccc(Br)cc12	-3	-4	64*	4	8	.
CCCCN=C(C)C1=C(O)CSC1=O	0	-3	-17	1	-4	0
COc1ccc(/C=N/NC(=O)c2sccc2OCc2ccc(F)cc2)cc1OC	-12	39	-22	12	17	8
Cc1cc(F)ccc1-c1cc(C(=O)NCc2ccccc2)[nH]n1	.	0	.	2	.	.
COc1cc(-c2nc3ccccn3c2NCc2ccccc2)ccc1SC1CCCCC1	-10	.	62*	.	23	8
